Key:
[1] = Selectivity index, ratio of CC50 for mouse J774A1 cells to IC50 for Leishmania donovani MHOM/IN/00/DEVI promastigotes; assay type: functional, J774.A1
How it was run: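 SI was calculated as J774A.1 macrophage CC50 (MTT) divided by L. donovani promastigote IC50. Both inputs were means of three independent experiments run in duplicate.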

[2] = Selectivity index, ratio of CC50 for human HepG2 cells to IC50 for chloroquine, pyrimethamine and proguanil-resistant Plasmodium falciparum K1; assay type: functional
How it was run: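 SI = HepG2 CC50 / PfK1 IC50. CC50 was from an MTT assay on human HepG2 cells, and IC50 from the SYBR Green I fluorescence assay on P. falciparum K1. Each assay was three independent experiments in duplicate.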

[3] = Cytotoxicity against human HepG2 cells incubated for 72 hrs by MTT assay; assay type: cell-based
How it was run: (§1)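 Cytotoxicity was measured by MTT in mouse J774A.1 macrophages and human HepG2 hepatocyte-derived cells, with doxorubicin as the cytotoxic reference. The 50% cytotoxic concentration (CC50) came from three independent experiments in duplicate, reported as mean ± SD.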

Plasmodium falciparum = experiment: Antiplasmodial activity against chloroquine, pyrimethamine and proguanil-resistant Plasmodium falciparum K1 infected in human erythrocytes assessed as reduction in Parasitemia incubated for 72 hrs by SYBR Green I fluorescence-based method; assay type: functional, organism-based; details: K1, 72 h
How it was run: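 Multidrug-resistant P. falciparum K1 was tested in vitro with a SYBR Green I fluorescence-based read-out. IC50 was calculated from three independent experiments, each run in duplicate, and reported as mean ± SD.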

Leishmania donovani = experiment: Antileishmanial activity Leishmania donovani MHOM/IN/00/DEVI promastigotes incubated for 72 hrs by MTT assay; assay type: functional, organism-based
How it was run: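 Promastigotes of strain MHOM/IN/00/DEVI were exposed to compounds alongside amphotericin B and pentamidine reference drugs under identical conditions. IC50 was determined from three independent experiments, each run in duplicate, and reported as mean ± SD.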

[4] = Cytotoxicity against mouse J774A1 cells incubated for 72 hrs by MTT assay; assay type: cell-based, J774.A1; how it was run: as §1

SMILES: CC1(c2ccc(-c3ccc(/C(N)=N\O)cc3)cc2)CC(S(=O)(=O)c2ccc(F)cc2)=C(c2ccc(/C(N)=N\O)cc2)O1 (configuration not stated)
- Ratio CC50/IC50 [1]: <0.08
- Ratio CC50/IC50 [2]: 3.1
- CC50 at 72 h [3]: 15.3 µM
- IC50 (Plasmodium falciparum): 4.93 µM
- IC50 (Leishmania donovani): > 50 µM
- CC50 at 72 h [4]: 3.94 µM

SMILES: CC1(c2ccc(-c3cccc(/C(N)=N\O)c3)cc2)CC(S(=O)(=O)c2ccc(F)cc2)=C(c2ccc(/C(N)=N\O)cc2)O1 (configuration not stated)
- Ratio CC50/IC50 [1]: <0.2
- Ratio CC50/IC50 [2]: 4.4
- CC50 at 72 h [3]: 19 µM
- IC50 (Plasmodium falciparum): 4.34 µM
- IC50 (Leishmania donovani): > 50 µM
- CC50 at 72 h [4]: 11 µM

SMILES: CC1(c2ccc(Br)cc2)CC(S(=O)(=O)c2ccc(F)cc2)=C(c2ccc(/C(N)=N\O)cc2)O1 (configuration not stated)
- Ratio CC50/IC50 [1]: 1
- Ratio CC50/IC50 [2]: <1.9
- CC50 at 72 h [3]: 19.2 µM
- IC50 (Plasmodium falciparum): > 10 µM
- IC50 (Leishmania donovani): 10.8 µM
- CC50 at 72 h [4]: 10.5 µM

SMILES: CC1(c2ccc(-c3ccco3)cc2)CC(S(=O)(=O)c2ccc(F)cc2)=C(c2ccc(/C(N)=N\O)cc2)O1 (configuration not stated)
- Ratio CC50/IC50 [1]: <0.2
- Ratio CC50/IC50 [2]: <0.7
- CC50 at 72 h [3]: 7.01 µM
- IC50 (Plasmodium falciparum): > 10 µM
- IC50 (Leishmania donovani): > 25 µM
- CC50 at 72 h [4]: 4.56 µM

SMILES: CC1(c2ccccc2)CC(S(=O)(=O)c2ccc(F)cc2)=C(c2ccc(/C(N)=N\O)cc2)O1 (configuration not stated)
- Ratio CC50/IC50 [1]: <0.6
- Ratio CC50/IC50 [2]: <6.8
- CC50 at 72 h [3]: 68.3 µM
- IC50 (Plasmodium falciparum): > 10 µM
- IC50 (Leishmania donovani): > 50 µM
- CC50 at 72 h [4]: 29.7 µM

SMILES: CC1(Cc2ccccc2)CC(S(=O)(=O)c2ccc(F)cc2F)=C(c2ccc(/C(N)=N\O)cc2)O1 (configuration not stated)
- Ratio CC50/IC50 [1]: 1.3
- Ratio CC50/IC50 [2]: 11
- CC50 at 72 h [3]: 90.6 µM
- IC50 (Plasmodium falciparum): 8.21 µM
- IC50 (Leishmania donovani): 32.5 µM
- CC50 at 72 h [4]: 41.5 µM

SMILES: C[C@H]1c2cccc(O)c2C(=O)C2=C(O)[C@]3(O)C(=O)C(C(N)=O)=C(O)[C@@H](N(C)C)[C@@H]3[C@@H](O)[C@@H]21.O [DOXYCYCLINE]
- Ratio CC50/IC50 [2]: 4

SMILES: C[C@@H]1[C@H](O)[C@@H](C)/C=C/C=C/C=C/C=C/C=C/C=C/C=C/[C@H](O[C@@H]2O[C@H](C)[C@@H](O)[C@H](N)[C@@H]2O)C[C@@H]2O[C@](O)(C[C@@H](O)C[C@@H](O)[C@H](O)CC[C@@H](O)C[C@@H](O)CC(=O)O[C@H]1C)C[C@H](O)[C@H]2C(=O)O [AMPHOTERICIN B]
- Ratio CC50/IC50 [1]: 47.1
- IC50 (Leishmania donovani): 0.15 µM
- CC50 at 72 h [4]: 6.91 µM

SMILES: CC1(c2ccc(-c3ccccc3C#N)cc2)CC(S(=O)(=O)c2ccc(F)cc2)=C(c2ccc(/C(N)=N\O)cc2)O1 (configuration not stated)
- Ratio CC50/IC50 [1]: 0.4
- Ratio CC50/IC50 [2]: <5.8
- CC50 at 72 h [3]: 58.3 µM
- IC50 (Plasmodium falciparum): > 10 µM
- IC50 (Leishmania donovani): 21 µM
- CC50 at 72 h [4]: 9.29 µM

SMILES: CC1(Cc2ccccc2)CC(S(=O)(=O)c2cccc(C(F)(F)F)c2)=C(c2ccc(/C(N)=N\O)cc2)O1 (configuration not stated)
- Ratio CC50/IC50 [1]: 1.2
- Ratio CC50/IC50 [2]: 5.1
- CC50 at 72 h [3]: 33.4 µM
- IC50 (Plasmodium falciparum): 6.54 µM
- IC50 (Leishmania donovani): 11.9 µM
- CC50 at 72 h [4]: 14.5 µM

SMILES: Cc1ccc(-c2ccc(C3(C)CC(S(=O)(=O)c4ccc(F)cc4)=C(c4ccc(/C(N)=N\O)cc4)O3)cc2)cc1 (configuration not stated)
- Ratio CC50/IC50 [1]: 0.7
- Ratio CC50/IC50 [2]: <1.4
- CC50 at 72 h [3]: 13.7 µM
- IC50 (Plasmodium falciparum): > 10 µM
- IC50 (Leishmania donovani): 11.8 µM
- CC50 at 72 h [4]: 7.91 µM

SMILES: CC1(Cc2ccccc2)CC(S(=O)(=O)c2ccccc2F)=C(c2ccc(/C(N)=N\O)cc2)O1 (configuration not stated)
- Ratio CC50/IC50 [1]: 3.2
- Ratio CC50/IC50 [2]: <6.2
- CC50 at 72 h [3]: 61.7 µM
- IC50 (Plasmodium falciparum): > 10 µM
- IC50 (Leishmania donovani): 9.16 µM
- CC50 at 72 h [4]: 29.1 µM

SMILES: CC1(Cc2ccccc2)CC(S(=O)(=O)c2c(F)cccc2F)=C(c2ccc(/C(N)=N\O)cc2)O1 (configuration not stated)
- Ratio CC50/IC50 [1]: 1.2
- Ratio CC50/IC50 [2]: 33.2
- CC50 at 72 h [3]: 91.4 µM
- IC50 (Plasmodium falciparum): 2.76 µM
- IC50 (Leishmania donovani): 22.1 µM
- CC50 at 72 h [4]: 27 µM

SMILES: CCC1(c2ccccc2OC)CC(S(=O)(=O)c2ccc(F)cc2)=C(c2ccc(/C(N)=N\O)cc2)O1 (configuration not stated)
- Ratio CC50/IC50 [1]: 0.8
- Ratio CC50/IC50 [2]: 3.4
- CC50 at 72 h [3]: 27 µM
- IC50 (Plasmodium falciparum): 7.88 µM
- IC50 (Leishmania donovani): 12.4 µM
- CC50 at 72 h [4]: 9.88 µM

SMILES: CC1(c2ccc(-c3ccncc3)cc2)CC(S(=O)(=O)c2ccc(F)cc2)=C(c2ccc(/C(N)=N\O)cc2)O1 (configuration not stated)
- Ratio CC50/IC50 [1]: 0.2
- Ratio CC50/IC50 [2]: 9.5
- CC50 at 72 h [3]: 30.3 µM
- IC50 (Plasmodium falciparum): 3.2 µM
- IC50 (Leishmania donovani): 28 µM
- CC50 at 72 h [4]: 6.75 µM

SMILES: COc1ccc(C2(c3ccccc3)CC(S(=O)(=O)c3ccc(F)cc3)=C(c3ccc(/C(N)=N\O)cc3)O2)cc1 (configuration not stated)
- Ratio CC50/IC50 [1]: <0.2
- Ratio CC50/IC50 [2]: 7
- CC50 at 72 h [3]: 29.4 µM
- IC50 (Plasmodium falciparum): 4.17 µM
- IC50 (Leishmania donovani): > 50 µM
- CC50 at 72 h [4]: 11.3 µM

SMILES: N=C(N)c1ccc(OCCCCCOc2ccc(C(=N)N)cc2)cc1 [PENTAMIDINE]
- Ratio CC50/IC50 [1]: 0.1

SMILES: COc1cc(-c2ccc(C3(C)CC(S(=O)(=O)c4ccc(F)cc4)=C(c4ccc(/C(N)=N\O)cc4)O3)cc2)cc(OC)c1OC (configuration not stated)
- Ratio CC50/IC50 [1]: <0.2
- Ratio CC50/IC50 [2]: >9.9
- CC50 at 72 h [3]: > 50 µM
- IC50 (Plasmodium falciparum): 5.03 µM
- IC50 (Leishmania donovani): > 25 µM
- CC50 at 72 h [4]: 5.22 µM

SMILES: N/C(=N/O)c1ccc(C2=C(S(=O)(=O)c3ccc(F)cc3)CC(c3ccccc3)(c3ccccc3)O2)cc1
- Ratio CC50/IC50 [1]: 0.7
- Ratio CC50/IC50 [2]: 4.9
- CC50 at 72 h [3]: 19.2 µM
- IC50 (Plasmodium falciparum): 3.9 µM
- IC50 (Leishmania donovani): 15.7 µM
- CC50 at 72 h [4]: 10.2 µM

SMILES: CC1(c2ccc(-c3cccc([N+](=O)[O-])c3)cc2)CC(S(=O)(=O)c2ccc(F)cc2)=C(c2ccc(/C(N)=N\O)cc2)O1 (configuration not stated)
- Ratio CC50/IC50 [1]: 0.8
- Ratio CC50/IC50 [2]: >8.6
- CC50 at 72 h [3]: > 50 µM
- IC50 (Plasmodium falciparum): 5.82 µM
- IC50 (Leishmania donovani): 14.1 µM
- CC50 at 72 h [4]: 11.1 µM

SMILES: CC1(Cc2ccccc2)CC(S(=O)(=O)c2cccc(F)c2)=C(c2ccc(/C(N)=N\O)cc2)O1 (configuration not stated)
- Ratio CC50/IC50 [1]: 2.2
- Ratio CC50/IC50 [2]: 8.3
- CC50 at 72 h [3]: 59.6 µM
- IC50 (Plasmodium falciparum): 7.16 µM
- IC50 (Leishmania donovani): 13.1 µM
- CC50 at 72 h [4]: 28.3 µM

SMILES: COc1cccc2c1C(=O)c1c(O)c3c(c(O)c1C2=O)C[C@@](O)(C(=O)CO)C[C@@H]3O[C@H]1C[C@H](N)[C@H](O)[C@H](C)O1 [DOXORUBICIN]
- CC50 at 72 h [3]: 0.02 µM
- CC50 at 72 h [4]: 0.01 µM

SMILES: CC1(c2ccc(Cl)cc2)CC(S(=O)(=O)c2ccc(F)cc2)=C(c2ccc(/C(N)=N\O)cc2)O1 (configuration not stated)
- Ratio CC50/IC50 [1]: 0.7
- Ratio CC50/IC50 [2]: <6.1
- CC50 at 72 h [3]: 61.4 µM
- IC50 (Plasmodium falciparum): > 10 µM
- IC50 (Leishmania donovani): 48.4 µM
- CC50 at 72 h [4]: 31.5 µM

SMILES: CC1(Cc2ccccc2)CC(S(=O)(=O)c2ccccc2C(F)(F)F)=C(c2ccc(/C(N)=N\O)cc2)O1 (configuration not stated)
- Ratio CC50/IC50 [1]: 1.5
- Ratio CC50/IC50 [2]: <5.7
- CC50 at 72 h [3]: 57.5 µM
- IC50 (Plasmodium falciparum): > 10 µM
- IC50 (Leishmania donovani): 15.5 µM
- CC50 at 72 h [4]: 23.5 µM
